Measured values: ChEMBL document CHEMBL4732169, “Design and synthesis of mycobacterial pks13 inhibitors: Conformationally rigid tetracyclic molecules” (Eur J Med Chem, 2021)
Converted amounts (≈) assume the structure as drawn.

Assays:
Assay type in all cases: functional
[1] = tested on: Mycobacterium tuberculosis; assay: Antitubercular activity against multi drug resistance Mycobacterium tuberculosis V2475 by MABA assay
Summary of the method: (§1)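 Microplate alamar blue assay (MABA) against each Mtb strain, either H37Rv or a clinical isolate (drug-susceptible, MDR or XDR). MIC taken as the lowest concentration giving at least 90% reduction of the bacterial growth signal. Each value is the average of three individual measurements.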

[2] = tested on: Mycobacterium tuberculosis; assay: Antitubercular activity against isoniazid/rifampin resistance Mycobacterium tuberculosis KZN494 by MABA assay; summary of the method: as §1
[3] = tested on: Mycobacterium tuberculosis; assay: Antitubercular activity against isoniazid/rifampin/levofloxacin/ofloxacin/kanamycin extensively drug resistance Mycobacterium tuberculosis TF274 XDR by MABA assay; summary of the method: as §1
[4] = tested on: Mycobacterium tuberculosis; assay: Antitubercular activity against extensively drug resistance Mycobacterium tuberculosis R506 XDR by MABA; summary of the method: as §1

Structure (SMILES) | MIC=<90 [1] | MIC=<90 [2] | MIC=<90 [3] | MIC=<90 [4]
NNC(=O)c1ccncc1 [ISONIAZID] | 16 µg/mL (≈ 117 µM) | 16 µg/mL (≈ 117 µM) | 8 µg/mL (≈ 58.3 µM) | 8 µg/mL (≈ 58.3 µM)
O=c1[nH]c2cc(O)ccc2c2oc3ccc(O)c(CN4CCCCC4)c3c12 | 0.0625 µg/mL (≈ 0.172 µM) | 0.0313 µg/mL (≈ 0.0859 µM) | 0.0156 µg/mL (≈ 0.0428 µM) | 0.0156 µg/mL (≈ 0.0428 µM)
CO[C@H]1/C=C/O[C@@]2(C)Oc3c(C)c(O)c4c(O)c(c(/C=N/N5CCN(C)CC5)c(O)c4c3C2=O)NC(=O)/C(C)=C\C=C\[C@H](C)[C@H](O)[C@@H](C)[C@@H](O)[C@@H](C)[C@H](OC(C)=O)[C@@H]1C [RIFAMPIN] | 4 µg/mL (≈ 4.86 µM) | 128 µg/mL (≈ 156 µM) | >128 µg/mL | >128 µg/mL
CC1COc2c(N3CCN(C)CC3)c(F)cc3c(=O)c(C(=O)O)cn1c23 (configuration not stated) [OFLOXACIN] | 0.5 µg/mL (≈ 1.38 µM) | 0.5 µg/mL (≈ 1.38 µM) | 8 µg/mL (≈ 22.1 µM) | 4 µg/mL (≈ 11.1 µM)
NC[C@H]1O[C@H](O[C@H]2[C@H](O)[C@@H](O[C@H]3O[C@H](CO)[C@@H](O)[C@H](N)[C@H]3O)[C@H](N)C[C@@H]2N)[C@H](O)[C@@H](O)[C@@H]1O [KANAMYCIN] | 2 µg/mL (≈ 4.13 µM) | 2 µg/mL (≈ 4.13 µM) | >128 µg/mL | >128 µg/mL
C[C@H]1COc2c(N3CCN(C)CC3)c(F)cc3c(=O)c(C(=O)O)cn1c23.C[C@H]1COc2c(N3CCN(C)CC3)c(F)cc3c(=O)c(C(=O)O)cn1c23.O [LEVOFLOXACIN] | – | – | 1 µg/mL | 2 µg/mL
